Results published in ChEMBL document CHEMBL1139506, “Effect on K(ATP) channel activation properties and tissue selectivity of the nature of the substituent in the 7- and the 3-position of 4H-1,2,4-benzothiadiazine 1,1-dioxides” (J Med Chem, 2005).
Values belong to the compound of their own block, whether it stands above or below them.

Assays:
Rattus norvegicus [1] = species on record: Rattus norvegicus; assay: Concentration required for relaxation of the 30 mM KCl-induced contraction of rat aortic rings (n=4); type: functional; settings: Aorta, read-out: ED50 (the source's name)
Procedure, shortened: (§1)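 Endothelium-denuded transverse aortic rings (3-4 mm) from fed Wistar rats (180-200 g); isometric tension by force transducer. After 60 min equilibration, contracted with 30 mM KCl; at stable tension, drug added cumulatively until maximal relaxation or up to 0.3 mM. Relaxation expressed as % of KCl contraction; ED50 (50% inhibition of KCl plateau) from dose curves; mean ± SEM (n).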

Rattus norvegicus [2] = species on record: Rattus norvegicus; assay: Effect on insulin secretion from rat pancreatic islets at 10 uM concentration (n=22); type: functional
Procedure, shortened: (§2)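 Islets isolated by collagenase from fed Wistar rats (180-220 g); groups of 10 preincubated 30 min, 37 °C, in bicarbonate salt medium with 2.8 mM glucose, 0.5% dialyzed albumin, O2/CO2 95:5. Then incubated 90 min, 37 °C, with 16.7 mM glucose plus drug. Insulin measured by radioimmunoassay against rat insulin standard; expressed as % of drug-free 16.7 mM glucose control; mean ± SEM (n).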

Rattus norvegicus [3] = species on record: Rattus norvegicus; assay: Effect on insulin secretion from rat pancreatic islets at 50 uM concentration (n=15); type: functional; procedure, shortened: as §2
Rattus norvegicus [4] = species on record: Rattus norvegicus; assay: Concentration giving 50% relaxation of the 30 mM KCl-induced contraction of rat aortic rings (n=7); type: functional; settings: Aorta, read-out: ED50 (the source's name); procedure, shortened: as §1
Rattus norvegicus [5] = species on record: Rattus norvegicus; assay: Effect on insulin secretion from rat pancreatic islets at 50 uM concentration (n=16); type: functional; procedure, shortened: as §2
[6] = Ionization constant was determined; type: physicochemical
Procedure, shortened: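 Ionization constant found by UV spectroscopy in aqueous buffers spanning pH 5 to 12; pKa calculated with the Debye-Hückel equation at the absorbance maximum of the basic form.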

Rattus norvegicus [7] = species on record: Rattus norvegicus; assay: ED50/IC50 ratio was determined; type: functional
Rattus norvegicus [8] = species on record: Rattus norvegicus; assay: Concentration giving 50% relaxation of the 30 mM KCl-induced contraction of rat aortic rings (n=3); type: functional; settings: Aorta, read-out: ED50 (the source's name); procedure, shortened: as §1
Rattus norvegicus [9] = species on record: Rattus norvegicus; assay: Concentration required for 50% inhibition of insulin release in rat pancreatic B-cells; type: functional, cell-based
Rattus norvegicus [10] = species on record: Rattus norvegicus; assay: Effect on insulin secretion from rat pancreatic islets at 10 uM concentration (n=14); type: functional; procedure, shortened: as §2
Rattus norvegicus [11] = species on record: Rattus norvegicus; assay: Effect on insulin secretion from rat pancreatic islets at 50 uM concentration (n=13); type: functional; procedure, shortened: as §2
Rattus norvegicus [12] = species on record: Rattus norvegicus; assay: Effect on insulin secretion from rat pancreatic islets at 1 uM concentration (n=15); type: functional; procedure, shortened: as §2
Rattus norvegicus [13] = species on record: Rattus norvegicus; assay: Effect on insulin secretion from rat pancreatic islets at 10 uM concentration (n=21); type: functional; procedure, shortened: as §2
Rattus norvegicus [14] = species on record: Rattus norvegicus; assay: Effect on insulin secretion from rat pancreatic islets at 1 uM concentration (n=16); type: functional; procedure, shortened: as §2
Rattus norvegicus [15] = species on record: Rattus norvegicus; assay: Effect on insulin secretion from rat pancreatic islets at 10 uM concentration (n=37); type: functional
Rattus norvegicus [16] = species on record: Rattus norvegicus; assay: Effect on insulin secretion from rat pancreatic islets at 50 uM concentration (n=14); type: functional; procedure, shortened: as §2
Rattus norvegicus [17] = species on record: Rattus norvegicus; assay: Concentration required for relaxation of the 30 mM KCl-induced contraction of rat aortic rings; Precipitate; type: functional; settings: Aorta; procedure, shortened: as §1
Rattus norvegicus [18] = species on record: Rattus norvegicus; assay: Effect on insulin secretion from rat pancreatic islets at 10 uM concentration (n=16); type: functional; procedure, shortened: as §2
Rattus norvegicus [19] = species on record: Rattus norvegicus; assay: Concentration giving 50% relaxation of the 30 mM KCl-induced contraction of rat aortic rings (n=11); settings: Aorta, read-out: ED50
Rattus norvegicus [20] = species on record: Rattus norvegicus; assay: Concentration giving 50% relaxation of the 30 mM KCl-induced contraction of rat aortic rings (n=6); type: functional; settings: Aorta, read-out: ED50 (the source's name); procedure, shortened: as §1
Rattus norvegicus [21] = species on record: Rattus norvegicus; assay: Effect on insulin secretion from rat pancreatic islets at 10 uM concentration (n=12); type: functional; procedure, shortened: as §2
Rattus norvegicus [22] = species on record: Rattus norvegicus; assay: Effect on insulin secretion from rat pancreatic islets at 1 uM concentration (n=23); type: functional; procedure, shortened: as §2
Rattus norvegicus [23] = species on record: Rattus norvegicus; assay: Effect on insulin secretion from rat pancreatic islets at 10 uM concentration (n=24); type: functional; procedure, shortened: as §2
Rattus norvegicus [24] = species on record: Rattus norvegicus; assay: Effect on insulin secretion from rat pancreatic islets at 50 uM concentration (n=11); type: functional; procedure, shortened: as §2
Rattus norvegicus [25] = species on record: Rattus norvegicus; assay: Concentration giving 50% relaxation of the 30 mM KCl-induced contraction of rat aortic rings (n=10); type: functional; settings: Aorta, read-out: ED50 (the source's name); procedure, shortened: as §1
Rattus norvegicus [26] = species on record: Rattus norvegicus; assay: Effect on insulin secretion from rat pancreatic islets at 10 uM concentration (n=23); type: functional; procedure, shortened: as §2
Rattus norvegicus [27] = species on record: Rattus norvegicus; assay: Effect on insulin secretion from rat pancreatic islets at 1 uM concentration (n=22); type: functional; procedure, shortened: as §2
Rattus norvegicus [28] = species on record: Rattus norvegicus; assay: Effect on insulin secretion from rat pancreatic islets at 50 uM concentration (n=9); type: functional; procedure, shortened: as §2
Rattus norvegicus [29] = species on record: Rattus norvegicus; assay: Effect on insulin secretion from rat pancreatic islets at 10 uM concentration (n=15); type: functional; procedure, shortened: as §2
Rattus norvegicus [30] = species on record: Rattus norvegicus; assay: Effect on insulin secretion from rat pancreatic islets at 50 uM concentration (n=21); type: functional; procedure, shortened: as §2
Rattus norvegicus [31] = species on record: Rattus norvegicus; assay: Concentration required for relaxation of the 30 mM KCl-induced contraction of rat aortic rings; type: functional; settings: Aorta; procedure, shortened: as §1
Rattus norvegicus [32] = species on record: Rattus norvegicus; assay: Concentration giving 50% relaxation of the 30 mM KCl-induced contraction of rat aortic rings (n=8); type: functional, Aorta; settings: read-out: ED50 (the source's name); procedure, shortened: as §1
Rattus norvegicus [33] = species on record: Rattus norvegicus; assay: Effect on insulin secretion from rat pancreatic islets at 50 uM concentration (n=23); type: functional; procedure, shortened: as §2
Rattus norvegicus [34] = species on record: Rattus norvegicus; assay: Effect on insulin secretion from rat pancreatic islets at 1 uM concentration (n=19); type: functional; procedure, shortened: as §2

EC50 (Rattus norvegicus [4]): 15.7 µM
Compound: CCCNC1=NS(=O)(=O)c2cc([N+](=O)[O-])ccc2N1
Residual insulin release (Rattus norvegicus [5]): 88.9%

pKa [6]: 10.2
EC50 (Rattus norvegicus [8]): 200 µM
IC50 (Rattus norvegicus [9]): 2 µM
Compound: Cc1ccc2c(c1)S(=O)(=O)N=C(NC(C)C)N2
Ratio (Rattus norvegicus [7]): 100
Residual insulin release (Rattus norvegicus [10]): 8.5%
Residual insulin release (Rattus norvegicus [11]): 3.5%
Residual insulin release (Rattus norvegicus [12]): 71.3%

pKa [6]: 7.91
EC50 (Rattus norvegicus [1]): 23.1 µM
Compound: CC(C)NC1=NS(=O)(=O)c2cc([N+](=O)[O-])ccc2N1
Residual insulin release (Rattus norvegicus [15]): 64%
Residual insulin release (Rattus norvegicus [16]): 4.8%

pKa [6]: 9.8
EC50 (Rattus norvegicus [1]): > 300 µM
Compound: CC(=O)Nc1ccc2c(c1)S(=O)(=O)N=C(NC(C)C)N2
Residual insulin release (Rattus norvegicus [5]): 89.3%

EC50 (Rattus norvegicus [1]): 2.8 µM
Compound: CC(C)C(C)NC1=NS(=O)(=O)c2cc([N+](=O)[O-])ccc2N1 (stereo not given)
Residual insulin release (Rattus norvegicus [5]): 90.4%

pKa [6]: 10.5
EC50 (Rattus norvegicus [1]): > 300 µM
Compound: CC(C)NC1=NS(=O)(=O)c2cc(N)ccc2N1
Residual insulin release (Rattus norvegicus [3]): 85.8%

EC50 (Rattus norvegicus [25]): 15.5 µM
IC50 (Rattus norvegicus [9]): 11.2 µM
Compound: CCC(C)NC1=NS(=O)(=O)c2cc(C)ccc2N1 (stereo not given)
Ratio (Rattus norvegicus [7]): 1.4
Residual insulin release (Rattus norvegicus [26]): 50.7%
Residual insulin release (Rattus norvegicus [27]): 93.6%

EC50 (Rattus norvegicus [1]): 17.5 µM
IC50 (Rattus norvegicus [9]): 4 µM
Compound: CCC(C)NC1=NS(=O)(=O)c2cc(OC)ccc2N1 (stereo not given)
Ratio (Rattus norvegicus [7]): 4.4
Residual insulin release (Rattus norvegicus [28]): 8.5%
Residual insulin release (Rattus norvegicus [29]): 23.4%
Residual insulin release (Rattus norvegicus [12]): 92.4%

pKa [6]: 8.56
EC50 (Rattus norvegicus [1]): 42.7 µM
Compound: CC(C)NC1=NS(=O)(=O)c2cc(C#N)ccc2N1
Residual insulin release (Rattus norvegicus [29]): 82.2%
Residual insulin release (Rattus norvegicus [30]): 23.5%

EC50 (Rattus norvegicus [1]): > 300 µM
Compound: CCC(C)NC1=NS(=O)(=O)c2cc(C(=O)O)ccc2N1 (stereo not given)
Residual insulin release (Rattus norvegicus [26]): 93%
Residual insulin release (Rattus norvegicus [5]): 91.2%

Further lines, the compound ahead of its results:

Compound: CCC(C)NC1=NS(=O)(=O)c2cc(C(F)(F)F)ccc2N1 (stereo not given)
EC50 (Rattus norvegicus [1]): 8.9 µM
Residual insulin release (Rattus norvegicus [2]): 76.1%
Residual insulin release (Rattus norvegicus [3]): 28.6%

Compound: CCCNC1=NS(=O)(=O)c2ccccc2N1
EC50 (Rattus norvegicus [1]): > 300 µM
Residual insulin release (Rattus norvegicus [13]): 54.2%
Residual insulin release (Rattus norvegicus [14]): 93.8%

Compound: CCC(C)NC1=NS(=O)(=O)c2ccccc2N1 (stereo not given)
ED50 (Rattus norvegicus [17]): Precipitate
Residual insulin release (Rattus norvegicus [18]): 42.7%
Residual insulin release (Rattus norvegicus [14]): 90.4%

Compound: CC1=Nc2ccc(Cl)cc2S(=O)(=O)N1 [DIAZOXIDE]
Ratio (Rattus norvegicus [7]): 1
EC50 (Rattus norvegicus [19]): 22.4 µM
IC50 (Rattus norvegicus [9]): 22.6 µM
Residual insulin release (Rattus norvegicus [18]): 73.9%
Residual insulin release (Rattus norvegicus [5]): 26.7%
Residual insulin release (Rattus norvegicus [12]): 87.5%

Compound: CCCCCc1ccc2c(c1)S(=O)(=O)NC(NC(C)C)=N2
EC50 (Rattus norvegicus [1]): 20.1 µM
Residual insulin release (Rattus norvegicus [18]): 106%

Compound: CCNC1=NS(=O)(=O)c2cc(C)ccc2N1
Ratio (Rattus norvegicus [7]): 84
EC50 (Rattus norvegicus [20]): 210 µM
IC50 (Rattus norvegicus [9]): 2.5 µM
Residual insulin release (Rattus norvegicus [21]): 8.6%
Residual insulin release (Rattus norvegicus [22]): 83.8%

Compound: CCNC1=NS(=O)(=O)c2ccccc2N1
EC50 (Rattus norvegicus [1]): > 300 µM
Residual insulin release (Rattus norvegicus [21]): 25.8%
Residual insulin release (Rattus norvegicus [22]): 77.4%

Compound: Cc1ccc2c(c1)S(=O)(=O)NC(NC1CCC1)=N2
Ratio (Rattus norvegicus [7]): 10
EC50 (Rattus norvegicus [1]): 58.4 µM
IC50 (Rattus norvegicus [9]): 5.6 µM
Residual insulin release (Rattus norvegicus [23]): 19.7%
Residual insulin release (Rattus norvegicus [24]): 3.7%
Residual insulin release (Rattus norvegicus [22]): 99.5%

Compound: CCOc1ccc2c(c1)S(=O)(=O)NC(NC(C)C)=N2
EC50 (Rattus norvegicus [1]): 233 µM
Residual insulin release (Rattus norvegicus [10]): 65.9%

Compound: CC(C)C(C)NC1=NS(=O)(=O)c2cnccc2N1 (stereo not given)
IC50 (Rattus norvegicus [31]): 154 µM
Ratio (Rattus norvegicus [7]): 35
EC50 (Rattus norvegicus [32]): 154 µM
Residual insulin release (Rattus norvegicus [26]): 13.7%
Residual insulin release (Rattus norvegicus [33]): 8.6%
Residual insulin release (Rattus norvegicus [34]): 70.5%

Compound: O=[N+]([O-])c1ccc2c(c1)S(=O)(=O)NC(NC1CCC1)=N2
EC50 (Rattus norvegicus [1]): 13.8 µM
Residual insulin release (Rattus norvegicus [11]): 59.6%
